The values that follow come from ChEMBL document CHEMBL1133649, “Development of peptide 3D structure mimetics: rational design of novel peptoid cholecystokinin receptor antagonists” (J Med Chem, 2000).

Each structure is given as a SMILES string.

Assay [1] addresses T1, Gastrin/cholecystokinin type B receptor (Mus musculus) (UniProt P56481).
T1 sequence (whole entry): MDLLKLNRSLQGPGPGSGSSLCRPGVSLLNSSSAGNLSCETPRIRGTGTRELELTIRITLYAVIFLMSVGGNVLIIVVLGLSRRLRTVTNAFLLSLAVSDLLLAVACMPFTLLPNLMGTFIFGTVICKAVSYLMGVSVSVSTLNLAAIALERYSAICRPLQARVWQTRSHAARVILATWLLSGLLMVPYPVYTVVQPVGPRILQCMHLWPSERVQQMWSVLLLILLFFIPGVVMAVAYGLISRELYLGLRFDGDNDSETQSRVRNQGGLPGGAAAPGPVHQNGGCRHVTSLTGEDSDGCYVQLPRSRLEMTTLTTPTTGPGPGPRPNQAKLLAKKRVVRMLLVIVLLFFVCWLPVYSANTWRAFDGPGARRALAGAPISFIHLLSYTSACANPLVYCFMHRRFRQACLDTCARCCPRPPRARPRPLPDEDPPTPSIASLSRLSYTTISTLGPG
In words: Percent maximal response at Cholecystokinin type B receptor relative to a pentagastrin control. Format: functional. The procedure, abridged: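 Mouse isolated lumen-perfused stomach (male CD1, 18 h fasted) with 0.3 mM IBMX serosally and 90 min stabilization. Acid secretion read as change in perfusate pH from basal before the first agonist addition. Concentration-effect curves were fitted to the Hill equation. α is the maximal response as a percentage of a pentagastrin control, mean of at least six experiments. Single concentration 1 × 10^-5 M.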

Assay [2] deals with T2, Cholecystokinin receptor type A (Cavia porcellus) (UniProt Q63931).
T2 sequence (whole entry): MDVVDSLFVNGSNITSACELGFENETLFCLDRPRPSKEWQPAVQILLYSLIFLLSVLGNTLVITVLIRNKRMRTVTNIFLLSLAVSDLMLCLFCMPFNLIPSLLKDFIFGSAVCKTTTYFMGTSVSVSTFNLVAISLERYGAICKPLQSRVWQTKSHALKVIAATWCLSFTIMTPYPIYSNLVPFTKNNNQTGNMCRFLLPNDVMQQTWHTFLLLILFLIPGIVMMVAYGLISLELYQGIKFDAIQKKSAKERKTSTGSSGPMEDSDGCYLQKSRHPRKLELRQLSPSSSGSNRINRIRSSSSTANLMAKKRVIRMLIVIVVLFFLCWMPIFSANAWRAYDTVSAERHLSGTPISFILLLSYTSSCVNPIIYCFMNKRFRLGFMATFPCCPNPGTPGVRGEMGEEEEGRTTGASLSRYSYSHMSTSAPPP
In words: Tested for affinity on Cholecystokinin type A receptor in the in vitro guinea pig gallbladder with respect to the shift of the CCK-8S dose response curve. The essentials: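 Guinea-pig gall bladder muscle strips held in organ baths under a single 1 g load, allowed to relax to a stable baseline, washed twice. Isometric force recorded continuously. Test compound or vehicle was incubated 1 h, then a single cumulative CCK-8S E/[A] curve was obtained. pKB came from the curve shift. Mean of at least six experiments ± SEM; at least eight preparations run per assay in randomized blocks.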

In assay [1], `CC(C)(C)OC(=O)N[C@@H](Cc1c[nH]c2ccccc12)C(=O)N[C@H](Cc1ccc2ccccc2c1)C(=O)N[C@H](CC(=O)O)C(=O)N[C@@H](Cc1ccc(Cl)cc1)C(N)=O` returned a Response of 74%. The KBp in assay [2] amounted to 5.9.
